Bioassay records: PubChem BioAssay, The Scripps Research Institute Molecular Screening Center
Rows were chosen to be rich in hits. Some 2.3% of all compounds tested hit in one or more screens of this group.
OXTR ag: human OXTR agonism; CHO-OTR cells, Fluo-8 calcium fluorescence; normalized: DMSO 0%, oxytocin 100%; actives 0.32% (n = 320,000); P30559; activation, % at 3 µM;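 active = activation above the mean of all tested compounds plus 3 SD, cutoff set per screening run, cut at about 20% in these data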;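 note: peak over basal fluorescence ratio from a 100 s FLIPR kinetic read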
TAAR1 antagonist: human TAAR1 antagonism | inhibition, % at 3 µM | CHO RD-HGA16 TAAR1, Fluo-8 calcium fluorescence, antagonist | AID 624466 | actives 1.5% (n = 360,000);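 active = inhibition above a per-plate cutoff, the mean inhibition of test compounds on that plate plus 3 SD, cut at about 49% in these data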;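 note: 0% = DMSO plus EC80 beta-PEA response and 100% = DMSO alone without agonist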
Target sequence (Q96RJ0 whole entry, looked up): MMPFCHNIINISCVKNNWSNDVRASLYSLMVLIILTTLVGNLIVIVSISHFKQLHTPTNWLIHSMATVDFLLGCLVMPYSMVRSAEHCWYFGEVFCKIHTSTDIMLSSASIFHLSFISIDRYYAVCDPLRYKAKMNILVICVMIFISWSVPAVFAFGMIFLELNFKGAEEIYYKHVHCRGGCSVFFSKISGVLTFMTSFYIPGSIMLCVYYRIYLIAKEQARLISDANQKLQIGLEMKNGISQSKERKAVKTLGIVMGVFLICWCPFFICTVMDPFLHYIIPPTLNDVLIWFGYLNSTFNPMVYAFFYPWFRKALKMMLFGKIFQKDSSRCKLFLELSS
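Test system: CHO RD-HGA16 cells bearing hTAAR1 | Reagent: β-PEA, EC80 | Compound dosing: 3 µM, single point | Schedule: Dye loading 75 min at 37 °C, then 30 min room temperature | Signal: Calcium fluorescence with Fluo-8 | Evaluation: Percent inhibition of PEA-evoked calcium signal, max/basal emission ratio | Control set: DMSO-only wells and EC80 β-PEA-stimulated wells | Repeats: Singlicate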
V1R ag counter: V1a receptor agonism, counter-screen for OXTR agonists | actives 0.25% (n = 320,000) | activation, % at 3 µM | CHO-V1R cells, Fluo-8 calcium fluorescence, agonist mode; 0% DMSO, 100% 3 nM vasopressin | AID 2797;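 active = activation above the mean activation of all tested compounds plus 3 SD, per screening run, cut at about 20% in these data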;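 note: signal is peak over basal fluorescence ratio across a 100 second FLIPR read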
Target sequence (P37288 whole entry, looked up): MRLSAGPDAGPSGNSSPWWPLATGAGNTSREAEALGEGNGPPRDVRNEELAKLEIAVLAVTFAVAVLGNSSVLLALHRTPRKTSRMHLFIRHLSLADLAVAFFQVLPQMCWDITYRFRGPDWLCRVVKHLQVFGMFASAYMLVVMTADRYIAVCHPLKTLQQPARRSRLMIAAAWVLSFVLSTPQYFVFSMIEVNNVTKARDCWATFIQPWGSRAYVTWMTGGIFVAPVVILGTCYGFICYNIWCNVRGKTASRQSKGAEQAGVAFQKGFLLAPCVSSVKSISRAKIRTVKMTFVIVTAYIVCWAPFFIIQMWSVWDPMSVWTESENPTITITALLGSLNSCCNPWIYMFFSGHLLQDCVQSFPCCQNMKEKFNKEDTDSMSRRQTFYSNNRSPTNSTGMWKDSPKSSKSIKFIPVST
TAAR1 agonist: human TAAR1 agonism; CHO RD-HGA16 TAAR1, Fluo-8 calcium fluorescence; vehicle wells 0%, saturating PEA agonist 100%; actives 0.99% (n = 360,000); AID 624467; Q96RJ0; activation, % at 3 µM;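 active = activation above the mean activation of all test compounds in the run plus 3 SD, cut at about 38% in these data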
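Test system: RD-HGA16 (CHO) cells co-expressing Gα16 and hTAAR1; dosing: one-point dosing at 3 µM (nominal); timing: 17-24 h seeding, 75 min 37 °C dye, 30 min RT; signal: kinetic Fluo-8 calcium fluorescence; read-out basis: % activation relative to PEA EC100 response; controls: DMSO and PEA EC100; replicates: n 1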
OXTR potentiate: potentiates the human oxytocin receptor response; CHO-OTR cells, Fluo-8 calcium fluorescence, potentiator mode; 0% = oxytocin EC15, 100% = EC100; activation, % at 3 µM; actives 0.061% (n = 320,000);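 active = activation above that plate's cutoff, the mean activation of tested compounds plus 3 SD, cut at about 6.6% in these data, passing the limit was not always enough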;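 note: 100% uses oxytocin at 75 nM as the full agonist control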
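assay system = CHO-OTR cells, human receptor | schedule = compound 6 min at room temperature before oxytocin, 100 s read | detection = Fluo-8 intracellular calcium fluorescence, ex 470-495, em 515-575 nm | evaluation = normalized max/min fluorescence ratio, % activation | control set = EC15 oxytocin alone as 0%, 75 nM oxytocin (EC100) as 100%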
OXTR ag confirm: confirmation of human oxytocin receptor agonists; shares compounds with OXTR ag; CHO-OTR cells, Fluo-8 calcium fluorescence, agonist; activation, % at 3 µM; actives 20% (n = 390); AID 434963;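 active = mean activation above about 20% derived from the earlier single-dose screen, limit read from the data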;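 note: peak over minimum fluorescence ratio per well during a 100 second FLIPR read; 0% = DMSO alone and 100% = oxytocin high control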
V1aR counter 3x: V1R agonism in triplicate, counter-screen for OXTR agonists; CHO-V1R cells, Fluo-8 calcium fluorescence, agonist; shares compounds with OXTR ag; actives 10% (n = 390); activation, % at 3 µM;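 active = mean activation over triplicate exceeds the hit threshold set in the earlier primary screen, cut at about 20% in these data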;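 note: peak over basal fluorescence ratio within a 100 second read; 0% = DMSO alone and 100% = 3 nM vasopressin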
Active calls of the source: *; · = not tested or not shown.

SMILES | OXTR ag | TAAR1 antagonist | V1R ag counter | TAAR1 agonist | OXTR potentiate | others
Cc1cc(Cl)ccc1N=c1ssnc1Cl | 21* | 29 | 10 | 42* | -9 | OXTR ag confirm=21*;V1aR counter 3x=16
CCOc1cc(CNC2CCCC2)cc(Cl)c1OCc1ccc(F)cc1 | 21* | 16 | 10 | 40* | -12 | OXTR ag confirm=6;V1aR counter 3x=4
COc1cc(/C=C2\Oc3cc(O)ccc3C2=O)ccc1O | 22* | 10 | 12 | 5 | -11 | OXTR ag confirm=13;V1aR counter 3x=21*
Cc1ccc(C(=O)N/N=C/c2ccc(OC(=O)c3ccccc3Cl)cc2)cn1 | 3 | 47 | 9 | 16 | -14
COc1cc(CNC(=O)CCn2nc(C)c3c(C)n(-c4ccccc4)nc3c2=O)cc(OC)c1OC | 0 | -8 | -1 | 0 | 1
O=C(c1ccc(OC2CCN(Cc3ccccn3)CC2)cc1)N1CCC[C@H]1CO | 0 | -34 | 1 | 1 | -3
C[C@H](CO)N1C[C@H](C)[C@H](CN(C)S(=O)(=O)c2ccc(F)cc2)OCc2cnnn2CCCC1=O | · | -7 | · | 6 | ·
Nc1nonc1C(=O)NCCNCc1cc(Br)ccc1OCc1ccc(F)cc1 | 20* | 29 | 13 | 14 | -8 | OXTR ag confirm=8;V1aR counter 3x=10
CC(Oc1cc2oc(=O)cc(-c3ccccc3)c2cc1Cl)C(=O)NCC1CCC(C(=O)O)CC1 (centres undefined) | 0 | 1 | 1 | 2 | -1
COCC(=O)Nc1ncc(S(=O)(=O)c2ccc([N+](=O)[O-])cc2)s1 | 5 | 7 | 4 | 2 | -3
O=C(Nc1cccc([N+](=O)[O-])c1)c1cc2ccccc2cc1O | 25* | 3 | 14 | 12 | -9 | OXTR ag confirm=16;V1aR counter 3x=13
Cc1ccc(NC(=O)Cc2nnc(N)s2)cc1 | 0 | -11 | -1 | 0 | -7
Cc1ccc(NC(=O)CN2C(=O)NC(C)(c3ccc(Cl)cc3)C2=O)cc1 (centres undefined) | 22* | 21 | 16 | 41* | -10 | OXTR ag confirm=10;V1aR counter 3x=10
COc1ccc(Nc2ncc(C(=O)N3CCC(C(N)=O)CC3)c3ccccc23)cc1 | 0 | -4 | 0 | 2 | -11
Cc1c(Cl)cccc1NC(=O)COC(=O)c1c2c(nc3ccccc13)CCN(Cc1ccccc1)C2 | 0 | 47 | 2 | 15 | -10
O=C1c2cccc(OCC(=O)N3CCCc4ccccc43)c2CCN1Cc1ccccc1 | 2 | 4 | 3 | 9 | -1
COc1ccc(N2CCN(Cc3nc(-c4ccc(Cl)cc4Cl)no3)CC2)cc1 | -1 | 5 | 1 | -1 | -2
CCOC(=O)C1CCN(C(c2cccnc2)c2c(NC(=O)c3ccco3)sc(C)c2C)CC1 (centres undefined) | -2 | 26 | -1 | 23 | 12*
COc1ccc(COc2cc(-c3cccc(OC)c3)nc3ccc(NC(C)=O)cc23)cc1 | -1 | 59* | 2 | 5 | -15
O=C(NCCc1ccccn1)C(F)(F)C(F)(F)C(F)(F)C(F)(F)C(F)(F)C(F)(F)C(F)(F)C(F)F | 0 | -1 | 0 | 41* | 1
Cc1cc(OCC(=O)OCC(=O)N2c3ccccc3NC(=O)C2(C)C)ccc1Cl | 8 | 70* | 9 | 8 | -12
Cc1cc(C)c2nc(N(CCCN(C)C)C(=O)c3ccc4c(c3)OCCO4)sc2c1 | 20* | 17 | 4 | 10 | -17 | OXTR ag confirm=6;V1aR counter 3x=4
COc1cccc(Nc2nc(C(N)Cc3ccccc3)cs2)n1 (centres undefined) | · | 29 | · | 52* | ·
COc1ccc(CC(=O)Nc2ccc(S(=O)(=O)Nc3onc(C)c3C)cc2)cc1OC | 1 | -7 | 1 | 0 | -3
Cc1c(O)ccc(/C(Cc2ccc3ccccc3n2)=N\O)c1O | 22* | 19 | 17 | 13 | -24 | OXTR ag confirm=13;V1aR counter 3x=7
SMILES | OXTR ag | TAAR1 antagonist | V1R ag counter | TAAR1 agonist | OXTR potentiate | others
O=C(O)c1ccc(N/N=C/c2cn(Cc3ccc(F)cc3)c3ccccc23)cc1 | 21* | 34 | 20 | 9 | -17 | OXTR ag confirm=10;V1aR counter 3x=7
CC(C)Cn1c2c(c(=O)[nH]c1=O)C(NS(=O)(=O)c1ccc(Cl)cc1)(C(F)(F)F)C(=O)N2 (centres undefined) | 0 | -14 | -1 | -1 | -10
CN(c1ccccc1)S(=O)(=O)c1cccc(NC(=O)COc2cccc([N+](=O)[O-])c2)c1 | 7 | 70* | 8 | 26 | -10
Cn1c(C(=O)NC2CC2)cc2c(=O)n(C)c3ccccc3c21 | -1 | -10 | 0 | 2 | 5
COC(=O)c1cccc(NC(=S)NCc2ccc(Cl)cc2)c1 | 21* | 42 | 20 | 30 | -13 | OXTR ag confirm=15;V1aR counter 3x=11
COc1cccc(C(CC2=CCCCC2)NC(=O)C(F)(F)F)c1 (centres undefined) | · | 2 | · | 2 | ·
CCc1ccc(OCC(=O)NC2CCCCC2)c(Br)c1 | -1 | -12 | 0 | 17 | -13
Brc1ccc(CN2CCN(Cc3c[nH]c4ccccc34)CC2)cc1 | 20* | 10 | 7 | 38* | -18 | OXTR ag confirm=8;V1aR counter 3x=4
O=C(c1ccc(Br)c(S(=O)(=O)N2CCOCC2)c1)N1CCN(C/C=C/c2ccccc2)CC1 | · | 5 | · | 2 | ·
Cc1[nH]c2ccccc2c1/C=N/Nc1ccc([N+](=O)[O-])cc1 | 21* | 47 | 18 | 14 | -6 | OXTR ag confirm=25*;V1aR counter 3x=35*
Cc1cc(/C=C(\C#N)c2nc3ccccc3[nH]2)c(C)n1C | 1 | -12 | 0 | 2 | -8
CCOc1ccc(NC(=O)Cn2nnc(C(=O)NCc3ccc(OC)cc3)c2N)cc1 | 0 | -18 | 1 | 3 | -6
CCOc1ccc(NC(=O)Nc2ccc3c(c2)N(C)C(=O)CS3)cc1 | 3 | 52* | 10 | 13 | -10
COc1ccc(C2=NO[C@@H]3C(=O)N(C4CCCCC4)C(=O)[C@H]23)cc1OC | 21* | 23 | 18 | 12 | -8 | OXTR ag confirm=12;V1aR counter 3x=13
C[C@H](CO)NC(=O)c1[nH]cnc1C(=O)Nc1ccc(CNC(=O)OC(C)(C)C)cc1 | · | -6 | · | 2 | ·
COc1ccc(C(=O)/C(C#N)=N/Nc2ccc([N+](=O)[O-])cc2)cc1 | 20* | 6 | 10 | 14 | -29 | OXTR ag confirm=9;V1aR counter 3x=8
Nc1[nH]c(C(=O)c2ccccc2)c(-c2cccc3ccccc23)c1C(=O)c1cccs1 | · | -7 | · | -1 | ·
COc1ccc(NC(=O)Nc2cccc3c2O[C@H](CN(C)C(=O)Nc2ccc(C(F)(F)F)cc2)[C@@H](C)CN([C@H](C)CO)C3=O)cc1 | 0 | · | 0 | · | 4
